Activity calls are given as the source filed them. No cut-off for these calls is given here.

The subject of test [1] is U2OS. In words: Induction of mitochondrial fragmentation in human U2OS cells assessed as puncta-like staining at 10 uM incubated for 20 hrs by Mito Tracker Deep Red dye based CPA assay. In kind it is functional, cell-based. A digest of the protocol:
(§1)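 Cell Painting: U-2OS were seeded at 1600 cells/well, then dosed 4 h later for 20 h at 37 °C against a matched-% DMSO control. Live cells were stained 30 min with 100 nM MitoTracker Deep Red, then fixed in 3.7% formaldehyde and permeabilized with 0.1% Triton X-100. They were co-stained with phalloidin, concanavalin A, Hoechst, WGA and SYTO 14. Imaging was high-content, run as triplicate plates; features are Z-scores versus DMSO median/MAD.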

Test [2] concerns U2OS. Nature of the test: Inhibition of cell confluence in human U2OS cells at 10 to 50 uM measured after 48 hrs by PI/caspase-3/7 Green dye based analysis. In kind it is functional. The following applies: dose 10-50 µM. The method, boiled down: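 U-2OS at 5000/well were incubated overnight, then given medium with compound or DMSO plus propidium iodide and CellEvent Caspase-3/7 Green. Cells were imaged hourly for 48 h by live-cell imaging. Phase confluence gave growth; red and green object confluence gave PI-positive cells and caspase-3/7 activity.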

Test [3] relates to U2OS. In words: Effect on mitochondrial respiration in human U2OS cells assessed as suppression of OCR level at 10 to 30 uM measured after 24 hrs by Seahorse analysis. Format: functional, cell-based. The following applies: dose 10-30 µM. A digest of the protocol: (§2)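 Seahorse XFp Mito Stress Test on U-2OS, 2 × 10⁵ cells per well, seeded overnight. Assay medium was pH 7.4 DMEM with 2 mM GlutaMAX, 1 mM pyruvate and 25 mM glucose. For acute runs, compound was injected after 5 baseline reads, then 10 reads. Otherwise cells were pretreated 24 h. Then oligomycin A, FCCP and rotenone/antimycin A were added. OCR/ECAR were background-subtracted and normalized to the last baseline (100%). Mean ± SD, n = 3.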

Test [4] relates to U2OS. In words: Effect on mitochondrial respiration in human U2OS cells assessed as suppression of OCR level at 10 to 30 uM of acute treatment by Seahorse analysis. The following applies: dose 10-30 µM. Format: functional, cell-based. The method, boiled down:
as §2

Test [5] deals with U2OS. Nature of the test: Effect on glycolysis in human U2OS cells assessed as increase in ECAR level at 10 to 30 uM of acute treatment by Seahorse analysis. In kind it is functional, cell-based. The following applies: dose 10-30 µM. A digest of the protocol:
as §2

In test [6] the test system is U2OS. In words: Effect on glycolysis in human U2OS cells assessed as increase in ECAR level at highest concentration measured after 24 hrs by Seahorse analysis. In kind it is functional, cell-based. The method, boiled down: as §2
Test [7] concerns U2OS. Nature of the test: Effect on mitochondrial membrane potential in human U2OS cells at 10 uM incubated for 24 hrs by TRME staining based analysis. Format: functional, cell-based. A digest of the protocol: (§3)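 U-2OS (5 × 10³/well) were treated 24 h, then given 20 μM FCCP or 0.5% DMSO controls for 10 min. Cells were stained 30 min at 37 °C with 1 μM TMRE plus Hoechst-33342 in complete DMEM, washed, and imaged live in 0.2% BSA/PBS at 10× (TMRE ex/em 549/575 nm).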

Test [8] has as its system U2OS. Nature of the test: Induction of oxidative stress in human U2OS cells assessed as increase in mitochondrial superoxide level at 10 uM incubated for 1 hr by MitoSox Red staining based analysis. In kind it is functional, cell-based. A digest of the protocol:
(§4)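 U-2OS at 15,000/well were preloaded 30 min with 5 μM MitoSOX Red plus Hoechst in plain DMEM. They were then treated 60 min in complete DMEM, fixed in 0.5% paraformaldehyde, and imaged at 10×. Integrated MitoSOX intensity per cell was normalized to DMSO (0%) and 10 μM CDNB (100%). Mean ± SD, n = 3.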

In test [9] the test system is U2OS. Nature of the test: Effect on oxidative phosphorylation in human U2OS cells at 30 uM incubated for 24 hrs by pathway over-representation analysis. In kind it is functional, cell-based. The method, boiled down: (§5)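 U-2OS seeded at 1 × 10⁶ cells in T75 flasks, treated next day for 24 h at 37 °C versus DMSO. Cells were lysed by freeze–thaw, reduced with TCEP at 55 °C, alkylated with iodoacetamide, acetone-precipitated and trypsin-digested. Peptides were TMT-labelled, split into 10 fractions by high-pH C18, then run on nanoHPLC-MS/MS (orbitrap). Biological triplicates, with pathway over-representation analysis.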

Test [10] relates to U2OS. Nature of the test: Effect on mitochondrial dysfunction in human U2OS cells at 30 uM incubated for 24 hrs by pathway over-representation analysis. Format: functional, cell-based. The method, boiled down:
as §5

The subject of test [11] is U2OS. In words: Effect on HIF1 signaling in human U2OS cells incubated for 24 hrs by pathway over-representation analysis. In kind it is functional, cell-based. The method, boiled down:
as §5

Test [12] relates to U2OS. Nature of the test: Induction of integrated stress response in human U2OS cells assessed as increase ATF4 mRNA level at 30 uM incubated for 24 hrs by RT-qPCR analysis. Format: functional, cell-based. The method, boiled down:
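U-2OS at 1 × 10⁵/well in 6-well plates were grown 24 h to ~80% confluence, then treated 24 h versus DMSO. Total RNA (DNase-treated) was reverse-transcribed and ATF4 measured by SYBR Green qPCR. Expression was calculated by ΔΔCt against GAPDH, with DMSO set to 100%. Mean ± SD, n = 3.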

Test [13] has as its system U2OS. Nature of the test: Induction of integrated stress response in human U2OS cells assessed as increase ATF4 level at 30 uM incubated for 24 hrs by Western blot analysis. In kind it is functional, cell-based. A digest of the protocol: (§6)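 U-2OS grown to 80% confluence in 6-well plates were treated 24 h at 37 °C versus DMSO. ATF4 was detected by immunoblotting, with vinculin as reference protein.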
On the technique in general: In western blotting, separated proteins are transferred to a membrane and probed.

In test [14] the test system is U2OS. In words: Effect on mitochondrial morphology in human U2OS cells at high concentration incubated for 20 hrs by Mito Tracker Deep Red dye based CPA assay. Format: functional, cell-based. A digest of the protocol: as §1
Test [15] has as its system U2OS. In words: Induction of mitochondrial fragmentation in human U2OS cells assessed as puncta-like staining at 30 to 50 uM incubated for 20 hrs by Mito Tracker Deep Red dye based CPA assay. Format: functional, cell-based. Particulars: dose 30-50 µM. The method, boiled down:
as §1

For test [16], the system named is U2OS. In words: Induction of mitochondrial network fragmentation in human U2OS cells incubated for […] by CellLight Mitochondria-GFP assay. Format: functional, cell-based. Particulars: dose 30.0 µM. The method, boiled down: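 U-2OS were transduced with CellLight Mitochondria-GFP BacMam 2.0 one day before treatment. 3000 cells/well were seeded in chamber slides. After compound addition, live cells were imaged by confocal microscopy (488/555 nm) continuously over 24 h at 37 °C, 5% CO₂.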

For test [17], the system named is U2OS. In words: Effect on mitochondrial respiration in human U2OS cells assessed as suppression of OCR level measured after 24 hrs by Seahorse analysis. Format: functional, cell-based. A digest of the protocol:
as §2

In test [18] the test system is U2OS. Nature of the test: Effect on mitochondrial respiration in human U2OS cells assessed as suppression of OCR level at 30 uM measured after 24 hrs by Seahorse analysis relative to control. In kind it is functional. A digest of the protocol: as §2
Test [19] deals with U2OS. Nature of the test: Effect on mitochondrial membrane potential in human U2OS cells at 30 uM incubated for 24 hrs by TRME staining based analysis. In kind it is functional, cell-based. The method, boiled down: as §3
The subject of test [20] is U2OS. Nature of the test: Induction of oxidative stress in human U2OS cells assessed as increase in mitochondrial superoxide level at 30 uM incubated for 1 hr by MitoSox Red staining based analysis. In kind it is functional, cell-based. A digest of the protocol: as §4
Test [21] concerns U2OS. Nature of the test: Effect on glucose metabolism in human U2OS cells at 30 uM incubated for 24 hrs by pathway over-representation analysis. Format: functional, cell-based. The method, boiled down: as §5
Test [22] relates to U2OS. In words: Effect on glycolysis in human U2OS cells at 30 uM incubated for 24 hrs by pathway over-representation analysis. Format: functional, cell-based. A digest of the protocol:
as §5

Test [23] concerns U2OS. In words: Effect on HIF1 signaling in human U2OS cells at 30 uM incubated for 24 hrs by pathway over-representation analysis. In kind it is functional, cell-based. A digest of the protocol:
as §5

Test [24] has as its system U2OS. Nature of the test: Upregulation of EGLN1 expression in human U2OS cells at 10 to 30 uM incubated for 24 hrs by proteome profiling based analysis. Format: functional, cell-based. The following applies: dose 10-30 µM. A digest of the protocol:
as §5

The subject of test [25] is U2OS. In words: Upregulation of HK2 expression in human U2OS cells at 10 to 30 uM incubated for 24 hrs by proteome profiling based analysis. Format: functional, cell-based. The following applies: dose 10-30 µM. The method, boiled down: as §5
The subject of test [26] is U2OS. Nature of the test: Upregulation of HMOX1 expression in human U2OS cells at 30 uM incubated for 24 hrs by proteome profiling based analysis. In kind it is functional, cell-based. The method, boiled down: as §5
Test [27] deals with U2OS. In words: Upregulation of SLC2A1 expression in human U2OS cells at 10 to 30 uM incubated for 24 hrs by proteome profiling based analysis. Format: functional, cell-based. The following applies: dose 10-30 µM. A digest of the protocol: as §5
The test system of test [28] is HEK-293T. Nature of the test: Upregulation of HIF1 level in HEK293T cells transfected with HIF1/luc at 30 uM incubated for 24 hrs by Renilla luciferase base assay. Format: functional, cell-based. The following applies: Homo sapiens. The method, boiled down: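 HEK293T were co-transfected (Lipofectamine 2000) with a PGK1-HRE-driven destabilized firefly luciferase reporter and constitutive TK-Renilla. Cells were seeded at 2.5 × 10⁴/well, then treated 24 h the next day, with 100 μM CoCl₂ and 10 μM ML228 as controls. Dual-Glo readout: firefly was normalized to Renilla and expressed as fold induction over DMSO.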

The test system of test [29] is U2OS. In words: Effect on EIF2 level in human U2OS cells at 30 uM incubated for 24 hrs by proteome profiling based analysis. In kind it is functional, cell-based. A digest of the protocol:
as §5

The test system of test [30] is U2OS. Nature of the test: Downregulation of MRPs level in human U2OS cells at 30 uM incubated for 24 hrs by proteome profiling based analysis. Format: functional, cell-based. A digest of the protocol:
as §5

Test [31] deals with U2OS. In words: Downregulation of […] level in human U2OS cells at 10 to 30 uM incubated for 24 hrs by proteome profiling based analysis. Format: functional, cell-based. Particulars: dose 10-30 µM. A digest of the protocol: as §5
Test [32] deals with U2OS. Nature of the test: Induction of mitochondrial fragmentation in human U2OS cells assessed as puncta-like staining at 30 uM incubated for 20 hrs by Mito Tracker Deep Red dye based CPA assay. In kind it is functional, cell-based. The method, boiled down: as §1
In test [33] the test system is U2OS. Nature of the test: Induction of integrated stress response in human U2OS cells assessed as increase ATF4 level at 50 uM incubated for 24 hrs by Western blot analysis. Format: functional, cell-based. The method, boiled down:
as §6

Regarding `COc1cc(OC)c2c(c1Cl)OC1(CCC3(CC1C)OCCc1c3c3cc(C)ccc3n1Cc1ccccc1)C2=O` (centres undefined), the outcome in test [1], in [3], in test [6], in test [8], in test [9] and in test [10] was Active. Further, the outcome in test [12] and in [13] was Active. Also, the inhibition result in test [2] is “inactive”. The outcome in test [4], in test [5], in test [7] and in test [11] was inactive.
As to `Cc1cc(C2CCCCC2)n(O)c(=O)c1` [CICLOPIROX], the result in test [14], in test [15], in test [6], in test [20], in [21] and in test [22] was Active. For the same molecule, the result in test [9], in [10], in [23], in test [24], in test [25] and in test [26] was Active. Moreover, the result in [27], in test [28], in test [29], in test [30], in [31] and in test [12] was Active. In addition, the outcome in test [13] was Active. In addition, the Activity entry in test [16] was “Dose-Dependent Effect”; in [17], “Dose-Dependent Effect”; in [18], around 100%. The inhibition entry in [2] is “inactive”. The outcome in [4], in test [5] and in test [19] was inactive.
Turning to `Cc1cccc(-c2[nH]c(C(C)(C)C)nc2-c2ccc3nccnc3c2)n1`, the result in [32], in [3], in test [6], in [20], in test [9] and in test [10] was Active. The outcome in test [28], in test [12] and in [13] was Active. In test [2], the inhibition entry was “inactive”. Moreover, the outcome in test [4], in test [5], in [19] and in [23] was inactive.
Take `CC(=O)N(O)CCCCCNC(=O)CCC(=O)N(O)CCCCCNC(=O)CCC(=O)N(O)CCCCCN`: the outcome in test [33] was inactive.

The values are drawn from ChEMBL document CHEMBL5550188, “Detection of a Mitochondrial Fragmentation and Integrated Stress Response Using the Cell Painting Assay” (2024).
